In PubChem BioAssay:
Records with an inconclusive call do not appear.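 Rule for the calls, unless noted: active = viability increase at or above a cutoff of the median across tested compounds plus 3 SD (cut at about 8.5% in these data, passing the limit was not always enough); inconclusive = some gains above the cutoff, reason not given; inactive = the rest.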

Key:
[1] = S. cerevisiae growth inhibition in permissive medium (OD615), pilot counter-assay for S. cerevisiae lifespan shortening project, permissive growth control (AID 705;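 active = growth inhibition above 25% in both replicates, a cutoff set 3 SD above the mean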); settings: OD615, 24 h, at 10 µM, active compounds read high
Method in brief: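 System: engineered DeaD yeast; Medium: permissive raffinose/galactose medium; Compound dosing: 10 µM single dose, 0.25% DMSO; Incubation: 4 h cell pre-growth, 24 h exposure at 30 °C; Technique: OD at 615 nm; Evaluation: growth inhibition from lowered OD615 after 24 h.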

[2] = S. cerevisiae growth inhibition in restrictive medium, OD615, pilot screen, restrictive growth control, yeast lifespan reduction project (AID 706;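 active = growth inhibition above a set limit, 3 SD over mean compound inhibition, in both replicates, cut at about 43% in these data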;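 note: modified DeaD lifespan yeast strain shifted to restrictive glucose medium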); settings: OD615, 48 h, at 10 µM, active compounds read high
Method in brief: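 Material: modified S. cerevisiae; buffer or medium: CSMM-D glucose medium; doses: one concentration, 10 µM final, 0.25% DMSO; incubation: 48 h compound exposure at 30 °C; detection: optical density at 615 nm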

[3] = doxorubicin toxicity protection in MRP-1 cells – H69AR cells, CellTiter-Glo, duplicate, MRP-1 activator project, pilot screen (AID 807); settings: H69AR viability with doxorubicin, CellTiter-Glo luminescence; at 10 µM; active compounds read high;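 note: compound pretreatment 18-22 h then 72 h combined with doxorubicin; 0% = doxorubicin alone and 100% = vehicle without doxorubicin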
[4] = viability of HCT116 without oncogenic beta-catenin – human colon tumor cells, pilot screen (AID 823;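 active = cell viability at or below a set limit in both duplicate runs, the limit being the all-compound median minus 4 SD, cut at about 23% in these data, passing the limit was not always enough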;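 note: 0% = wells killed by 20 µM Hyamine and 100% = untreated DMSO cell wells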); settings: HCT116 beta-catenin knockout viability, CellTiter-Glo, 60 h; at 10 µM; active compounds read low
[5] = viability of PTEN-null HCT116 cells – cell-based, HCT116 clonal line, CellTiter-Glo, pilot screen (AID 824;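 active = viability at or below 27.92% in each of two runs, the all-compound median minus 4 SD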;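 note: 0% = 20 µM Hyamine control and 100% = vehicle cell control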); settings: HCT116 PTEN-deleted viability, 60 h, at 10 µM, active compounds read low
[6] = RAM pathway blockade in budding yeast – dse1pr::URA3 reporter, 5-FOA selection, pilot screen (AID 869;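 active = inhibition over a set limit, the all-compound mean plus 3 SD, in both replicate runs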;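 note: 0% = DMSO wells with no growth and 100% = 10 µM 1-NA-PP1 with full growth; RAM network block rescues cells from 5-FOA so hits raise OD615 growth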); settings: S. cerevisiae dse1pr::URA3 5-FOA growth, OD615, 2 d; at 10 µM; active compounds read high; strain carries analog-sensitive mutant Cbk1 kinase
[7] = RAM signaling pathway blockade in yeast – S. cerevisiae, Pdr1DBD-CYC8 efflux-inhibited sensitized strain, primary screen (AID 1298;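 active = RAM network inhibition above 8.4% in each of two replicates, 3 SD over the compound average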;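 note: 0% = DMSO untreated cells without growth and 100% = 10 µM 1-NA-PP1 full growth; higher means more yeast growth rescued from 5-FOA killing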); settings: S. cerevisiae cbk1-as DSE1-URA3 strain, 5-FOA growth OD615, 2 d; at 50 µM; active compounds read high

CC1CCN(C(=O)CN2C(=O)C(=O)c3ccccc32)CC1
inactive: growth inhibition [1] 3.92% | growth inhibition [2] -0.215% | viability increase [3] -5.16% | viability [4] 100% | viability [5] 97.1% | inhibition [6] 1.33% | RAM network inhibition [7] 3.27%

Cc1sc(NC(=O)c2cccs2)c(C(N)=O)c1C
inactive: growth inhibition [1] -6.89% | growth inhibition [2] 22.8% | viability increase [3] -6.53% | viability [4] 80.8% | viability [5] 88.4% | inhibition [6] 0.26% | RAM network inhibition [7] -1.19%

COc1ccc(C(=O)Nc2ccc(Cl)cc2C(=O)NCc2ccco2)cc1OC
inactive: growth inhibition [1] -0.55% | growth inhibition [2] -8.55% | viability increase [3] -4.93% | viability [4] 73.4% | viability [5] 68.9% | inhibition [6] 0.625% | RAM network inhibition [7] 7.76%

O=C(CSc1ncnc2c1oc1ccccc12)NCc1ccc(F)cc1
inactive: growth inhibition [1] -0.505% | growth inhibition [2] -4.67% | viability increase [3] -3.33% | viability [4] 68.6% | viability [5] 81% | inhibition [6] -0.055% | RAM network inhibition [7] -2.13%

Cc1ccccc1N(CC(=O)NCCSCc1ccco1)S(C)(=O)=O
inactive: growth inhibition [1] -4.43% | growth inhibition [2] -7.72% | viability increase [3] -3.94% | viability [4] 93.1% | viability [5] 95.5% | inhibition [6] -0.58% | RAM network inhibition [7] 7.43%

CCCc1nnc(SCC(=O)O)n1/N=C/c1ccc2c(c1)OCO2
inactive: growth inhibition [1] 8.88% | growth inhibition [2] 34.1% | viability increase [3] -2.31% | viability [4] 102% | viability [5] 101% | inhibition [6] 0.54% | RAM network inhibition [7] 0.41%

Cc1cc(Nc2cc(C(=O)O)ccc2C)n2ncnc2n1
inactive: growth inhibition [1] 4.96% | growth inhibition [2] -2.32% | viability increase [3] 0.41% | viability [4] 95.9% | viability [5] 102% | inhibition [6] 0.71% | RAM network inhibition [7] 0.57%

Cc1cc2oc3c(c(=O)c2cc1C)C(c1ccc(C(C)C)cc1)N(CCCN1CCOCC1)C3=O (stereo unspecified)
inactive: growth inhibition [1] -7.04% | growth inhibition [2] -2.79% | viability increase [3] -3.45% | viability [4] 95.8% | viability [5] 86.5% | inhibition [6] 1.31% | RAM network inhibition [7] 4.42%

CC12CCC(C(=O)N3CCCc4ccccc43)(CC1=O)C2(C)C (stereo unspecified)
inactive: growth inhibition [1] -15% | growth inhibition [2] -2.7% | viability increase [3] -0.39% | viability [4] 83.6% | viability [5] 87.6% | inhibition [6] 0.94% | RAM network inhibition [7] 0.93%

C=CCn1c(C(C)NC(=O)CCC)nc2ccccc21 (stereo unspecified)
inactive: growth inhibition [1] 0.415% | growth inhibition [2] 7.8% | viability increase [3] -0.88% | viability [4] 104% | viability [5] 93.9% | inhibition [6] 1.11% | RAM network inhibition [7] -0.02%

CC(C)C(=O)Nc1nnc(-c2ccccc2)o1
inactive: growth inhibition [1] -5.24% | growth inhibition [2] -0.51% | viability increase [3] -2.2% | viability [4] 102% | viability [5] 101% | inhibition [6] 0.64% | RAM network inhibition [7] -0.68%

CCOC(=O)C(C(=O)OCC)=C1OC(=O)c2ccccc21
inactive: growth inhibition [1] -11.1% | growth inhibition [2] -7.16% | viability increase [3] 0.39% | viability [4] 98.6% | viability [5] 96.4% | inhibition [6] 2.19% | RAM network inhibition [7] 2.35%

Cc1ccc2[nH]c(=O)c3cc(C(=O)N(C)Cc4ccco4)sc3c2c1
inactive: growth inhibition [1] -11.6% | growth inhibition [2] -4.44% | viability increase [3] -5.5% | viability [4] 71.4% | viability [5] 67.5% | inhibition [6] -0.255% | RAM network inhibition [7] -1.79%

Cc1ccc(NC(=O)C2CCN(S(=O)(=O)c3cccc4cccnc34)CC2)nc1
inactive: growth inhibition [1] 2.12% | growth inhibition [2] -7.59% | viability increase [3] -2.71% | viability [4] 88.1% | viability [5] 87.2% | inhibition [6] -0.475% | RAM network inhibition [7] 3.26%

CCn1cc(SCC(N)=O)c2ccccc21
inactive: growth inhibition [1] -13.8% | growth inhibition [2] -17.4% | viability increase [3] 0.17% | viability [4] 99.1% | viability [5] 92.3% | inhibition [6] 1.14% | RAM network inhibition [7] 8.71%

COc1ccc(O)c(-c2[nH]ncc2C(=O)c2ccccc2C)c1
inactive: growth inhibition [1] -7.88% | growth inhibition [2] -5.12% | viability increase [3] -0.59% | viability [4] 100% | viability [5] 98.5% | inhibition [6] -0.045% | RAM network inhibition [7] -0.67%

O=C(NCc1ccccn1)C1CCN(S(=O)(=O)N2CCCC2)CC1
inactive: growth inhibition [1] -5.04% | growth inhibition [2] -10% | viability increase [3] -0.46% | viability [4] 109% | viability [5] 95.7% | inhibition [6] 0.3% | RAM network inhibition [7] 3.61%

CN1CCN(c2cc(=O)n(C3CCCCC3)c(=O)[nH]2)CC1
inactive: growth inhibition [1] -17.5% | growth inhibition [2] -8.34% | viability increase [3] 0.57% | viability [4] 101% | viability [5] 103% | inhibition [6] 1.9% | RAM network inhibition [7] 1.26%
